In the M2OR odorant receptor database:

Tests used:
Details in all cases: stereoisomer not certain
OR13H1 (Homo sapiens) = molecular target: T1, OR13H1 (Homo sapiens) (UniProt Q8NG92)
T1 sequence (whole entry): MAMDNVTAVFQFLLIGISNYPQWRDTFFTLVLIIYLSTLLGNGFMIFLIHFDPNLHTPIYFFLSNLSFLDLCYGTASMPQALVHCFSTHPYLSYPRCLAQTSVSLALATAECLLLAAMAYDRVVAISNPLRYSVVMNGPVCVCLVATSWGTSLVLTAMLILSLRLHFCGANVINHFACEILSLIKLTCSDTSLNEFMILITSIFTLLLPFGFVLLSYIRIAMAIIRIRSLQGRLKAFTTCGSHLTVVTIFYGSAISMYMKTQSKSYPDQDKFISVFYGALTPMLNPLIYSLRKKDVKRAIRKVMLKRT
Method in brief: (§1)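 Transient luciferase assays in mammalian cell lines were common, though methods varied by source. The values come from published papers and their supplementary material, with extra details from the original authors when needed. Responsive refers to a measured signal the original authors judged statistically different from baseline, and non-responsive (inactive) to the remainder.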

OR13J1 (Homo sapiens) = molecular target: T2, OR13J1 (Homo sapiens) (UniProt Q8NGT2)
T2 sequence (whole entry): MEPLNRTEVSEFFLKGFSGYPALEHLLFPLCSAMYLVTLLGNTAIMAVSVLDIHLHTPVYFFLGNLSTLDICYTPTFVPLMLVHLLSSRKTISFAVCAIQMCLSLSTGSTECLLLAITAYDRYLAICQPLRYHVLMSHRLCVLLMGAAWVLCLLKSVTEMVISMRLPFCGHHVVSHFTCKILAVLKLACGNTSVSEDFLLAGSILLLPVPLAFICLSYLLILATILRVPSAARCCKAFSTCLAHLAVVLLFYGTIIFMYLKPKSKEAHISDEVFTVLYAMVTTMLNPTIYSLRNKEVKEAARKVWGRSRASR
Method in brief: as §1

OR14A16 (Homo sapiens) = molecular target: T3, OR14A16 (Homo sapiens) (UniProt Q8NHC5)
T3 sequence (whole entry): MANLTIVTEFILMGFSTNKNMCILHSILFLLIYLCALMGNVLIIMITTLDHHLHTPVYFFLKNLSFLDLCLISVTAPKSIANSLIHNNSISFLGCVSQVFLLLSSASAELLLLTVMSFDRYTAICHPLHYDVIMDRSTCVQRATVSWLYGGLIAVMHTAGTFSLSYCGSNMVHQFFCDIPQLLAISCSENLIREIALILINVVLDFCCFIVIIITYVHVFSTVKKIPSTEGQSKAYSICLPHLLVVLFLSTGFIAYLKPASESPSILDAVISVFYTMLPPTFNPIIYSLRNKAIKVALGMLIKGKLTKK
Method in brief: as §1

OR14A2 (Homo sapiens) = molecular target: T4, OR14A2 (Homo sapiens) (UniProt Q96R54)
T4 sequence (whole entry): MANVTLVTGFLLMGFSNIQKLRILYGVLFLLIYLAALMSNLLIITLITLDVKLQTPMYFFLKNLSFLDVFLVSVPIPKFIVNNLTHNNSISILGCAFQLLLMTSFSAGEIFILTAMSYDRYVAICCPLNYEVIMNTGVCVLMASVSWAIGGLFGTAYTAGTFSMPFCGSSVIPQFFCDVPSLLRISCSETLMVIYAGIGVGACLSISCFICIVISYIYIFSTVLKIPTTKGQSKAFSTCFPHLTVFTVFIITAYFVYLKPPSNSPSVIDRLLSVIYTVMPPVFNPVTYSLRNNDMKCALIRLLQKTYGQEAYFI
Method in brief: as §1

OR14C36 (Homo sapiens) = molecular target: T5, OR14C36 (Homo sapiens) (UniProt Q8NHC7)
T5 sequence (whole entry): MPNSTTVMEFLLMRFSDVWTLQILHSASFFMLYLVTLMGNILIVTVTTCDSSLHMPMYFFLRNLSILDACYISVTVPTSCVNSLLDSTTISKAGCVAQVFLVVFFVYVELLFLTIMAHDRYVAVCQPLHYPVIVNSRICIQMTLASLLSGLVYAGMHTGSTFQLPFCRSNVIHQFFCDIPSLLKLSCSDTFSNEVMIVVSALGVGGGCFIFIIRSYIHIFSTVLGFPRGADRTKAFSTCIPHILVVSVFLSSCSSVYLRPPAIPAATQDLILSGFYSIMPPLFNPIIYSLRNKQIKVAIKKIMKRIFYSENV
Method in brief: as §1

OR14I1 (Homo sapiens) = molecular target: T6, OR14I1 (Homo sapiens) (UniProt A6ND48)
T6 sequence (whole entry): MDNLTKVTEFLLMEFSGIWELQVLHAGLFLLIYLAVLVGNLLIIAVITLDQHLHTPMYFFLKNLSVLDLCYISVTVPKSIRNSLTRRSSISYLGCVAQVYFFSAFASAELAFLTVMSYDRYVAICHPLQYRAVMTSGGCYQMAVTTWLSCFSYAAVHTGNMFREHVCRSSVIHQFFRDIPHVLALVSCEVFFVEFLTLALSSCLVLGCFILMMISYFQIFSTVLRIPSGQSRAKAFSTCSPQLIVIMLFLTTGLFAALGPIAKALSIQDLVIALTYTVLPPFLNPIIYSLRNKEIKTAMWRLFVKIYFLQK
Method in brief: as §1

OR14J1 (Homo sapiens) = molecular target: T7, OR14J1 (Homo sapiens) (UniProt Q9UGF5)
T7 sequence (whole entry): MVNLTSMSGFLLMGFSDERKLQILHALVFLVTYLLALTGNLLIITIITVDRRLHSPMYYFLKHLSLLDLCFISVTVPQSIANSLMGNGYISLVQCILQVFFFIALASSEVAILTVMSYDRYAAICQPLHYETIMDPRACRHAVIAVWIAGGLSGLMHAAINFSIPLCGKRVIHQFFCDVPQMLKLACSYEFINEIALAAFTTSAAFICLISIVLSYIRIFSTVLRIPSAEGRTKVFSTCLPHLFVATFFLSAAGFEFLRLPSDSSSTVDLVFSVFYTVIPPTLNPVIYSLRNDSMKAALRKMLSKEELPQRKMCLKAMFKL
Method in brief: as §1

OR14K1 (Homo sapiens) = molecular target: T8, OR14K1 (Homo sapiens) (UniProt Q8NGZ2)
T8 sequence (whole entry): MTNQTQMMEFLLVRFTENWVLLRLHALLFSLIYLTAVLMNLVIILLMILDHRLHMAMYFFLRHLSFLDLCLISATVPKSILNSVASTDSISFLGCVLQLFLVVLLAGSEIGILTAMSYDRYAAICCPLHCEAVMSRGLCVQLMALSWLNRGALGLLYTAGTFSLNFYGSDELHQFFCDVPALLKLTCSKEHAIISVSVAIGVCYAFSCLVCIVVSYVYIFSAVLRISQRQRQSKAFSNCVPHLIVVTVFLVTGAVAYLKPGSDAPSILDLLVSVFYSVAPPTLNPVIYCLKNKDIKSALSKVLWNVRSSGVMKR
Method in brief: as §1

OR1A1 (Homo sapiens) = molecular target: T9, OR1A1 (Homo sapiens) (UniProt Q9P1Q5)
T9 sequence (whole entry): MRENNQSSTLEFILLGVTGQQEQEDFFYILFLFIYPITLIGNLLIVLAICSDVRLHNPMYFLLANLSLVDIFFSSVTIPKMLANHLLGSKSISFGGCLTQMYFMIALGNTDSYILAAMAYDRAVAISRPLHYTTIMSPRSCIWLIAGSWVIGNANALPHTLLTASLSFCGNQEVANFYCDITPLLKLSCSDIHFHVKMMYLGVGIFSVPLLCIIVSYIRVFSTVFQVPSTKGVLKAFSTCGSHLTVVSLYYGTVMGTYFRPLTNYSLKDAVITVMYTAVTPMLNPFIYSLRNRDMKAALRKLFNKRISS
Method in brief: as §1

Measured: odorant receptor agonist call;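 also: active if original authors judged signal statistically different from baseline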

CCCCCCC=CCCC=O
inactive: OR13H1 (Homo sapiens) | OR13J1 (Homo sapiens) | OR14A16 (Homo sapiens) | OR14A2 (Homo sapiens) | OR14C36 (Homo sapiens) | OR14I1 (Homo sapiens) | OR14J1 (Homo sapiens) | OR14K1 (Homo sapiens) | OR1A1 (Homo sapiens)
